Measured values from different studies.
Protocols differ between the studies behind these lines. pKi: −log10 of the molar value.
TMEM97: Sigma intracellular receptor 2 (TMEM97, Homo sapiens, UniProt Q5BJF2)
lecB: Fucose-binding lectin PA-IIL (lecB, Pseudomonas aeruginosa, UniProt Q9HYN5)
CHRM3: Muscarinic acetylcholine receptor M3 (CHRM3, Homo sapiens, UniProt P20309)
SIGMAR1: Sigma non-opioid intracellular receptor 1 (SIGMAR1, Cavia porcellus, UniProt Q60492)

Compound | target | assay | conditions | pKi
CCN(CC)CCO[C@H]1CC[C@@]2(C)C(=CC[C@@H]3[C@@H]2CC[C@]2(C)C(=O)CC[C@@H]32)C1 | TMEM97 | ligand displacement, radioligand |  | 7.71
COCCCN1CCN(c2ccccc2OC)CC1 | Alpha-1D adrenergic receptor (ADRA1D, Homo sapiens, UniProt P25100) | cell-free assay |  | 6.77
CC(C)[C@@H](Nc1nc(Cl)nc2c1ncn2[C@H]1[C@H](O)[C@H](O)[C@]2(CN=[N+]=[N-])C[C@H]12)C1CC1 | Alpha-2B adrenergic receptor (ADRA2B, Homo sapiens, UniProt P18089) | ligand displacement, radioligand |  | < 5.14
CC(C)C[C@H](NC(=O)CNC(=O)[C@H](C)NC(=O)c1ccc(S(=O)(=O)NC[C@H]2O[C@@H](C)[C@@H](O)[C@@H](O)[C@@H]2O)cc1)C(=O)N[C@@H](C)C(=O)NC[C@@H]1CCN(c2cc3c(cc2F)c(=O)c(C(=O)O)cn3C2CC2)C1 | lecB | ligand displacement, FP |  | 5.75
CN(C)CCCN1c2ccccc2CCc2ccc(Cl)cc21 | TMEM97 | ligand displacement, radioligand |  | 6.70
Cn1cc(-c2cccc(N3CCc4c(sc5c4CC(C)(C)C5)C3=O)c2CO)cc(Nc2ccncn2)c1=O | Ephrin type-A receptor 7 (EPHA7, Homo sapiens, UniProt Q15375) | cell-free assay |  | 6.26
Cc1cc(N2CCNCC2)nc2ccccc12 | CHRM3 | ligand displacement, radioligand | cell membranes | 4.50
NC1C(O)C(O)C(O)C1O (stereo not drawn) | Alpha-mannosidase 2 (Drosophila melanogaster, UniProt Q24451) | enzyme activity, inhibitor, fluorescence |  | 4.00
CC(C)[C@]1(O)[C@H](O)[C@@H]2O[C@]23[C@]2(O[C@H]2C[C@H]2C4=C(CC[C@@]23C)C(=O)OC4)[C@@H]1O | dCTP pyrophosphatase 1 (Homo sapiens, UniProt Q9H773) | enzyme activity, inhibitor |  | 4.07
CC1=NC2(CCN(C)CC2)C(=O)N(c2c(C)cccc2C)C1=O | SIGMAR1 | cell-free assay |  | 8.10
CN1CCN(C2=Nc3ccccc3Oc3ccc(Cl)cc32)CC1 | TMEM97 | ligand displacement, radioligand |  | 5.46
C[C@H](N)Cn1ncc2ccc3c(c21)CCCO3 | 5-hydroxytryptamine receptor 1B (Htr1b, Rattus norvegicus, UniProt P28564) | ligand displacement, radioligand |  | 5.25
CCN(CC)CCNC(=O)c1ccc(F)cc1 | SIGMAR1 | ligand displacement, radioligand | cell membranes | 5.05
COc1cc2c(cc1OC)CN(CCc1ccc(NC(=O)c3cccc4c(=O)c5cccc(OC)c5[nH]c34)cc1)CC2 | TMEM97 | ligand displacement, radioligand |  | 7.11
Cc1ncc(C)n2nc(/C=C/c3nc(N4CCCC4)cc(N4CCOCC4)n3)nc12 | cAMP and cAMP-inhibited cGMP 3',5'-cyclic phosphodiesterase 10A (Pde10a, Rattus norvegicus, UniProt Q9QYJ6) | enzyme activity, inhibitor, TR-FRET |  | 9.23
CC(C)C[C@H](NC(=O)CNC(=O)[C@H](C)NC(=O)c1ccc(S(=O)(=O)NC[C@H]2O[C@@H](C)[C@@H](O)[C@@H](O)[C@@H]2O)cc1)C(=O)N[C@@H](C)C(=O)N1CCN(c2cc3c(cc2F)c(=O)c(C(=O)O)cn3C2CC2)CC1 | lecB | ligand displacement, FP |  | 5.72
CN1[C@@H]2CC[C@H]1C[C@@H](OC(c1ccccc1)c1ccccc1)C2 | TMEM97 | ligand displacement, radioligand |  | 7.20
c1cc(N2CCNCC2)c2cc[nH]c2c1 | CHRM3 | ligand displacement, radioligand | cell membranes | < 4.50
